Only some compounds are listed: those with a hit (about 2.2% of all), similar ones and a draw of the others.
ERAP1 HTS inh: ERAP1 (human) enzyme inhibition; Q9NZ08; recombinant ERAP1, Leu-AMC fluorescence, 60 min; inhibition, % at 10.7 µM; actives 0.15% (n = 340,000); AID 652197;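 active means mean replicate inhibition of at least 30%, or all replicates individually reaching that 30% level; inactive means mean below 30% and not every replicate reaching it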
Target sequence (Q9NZ08 whole entry, looked up): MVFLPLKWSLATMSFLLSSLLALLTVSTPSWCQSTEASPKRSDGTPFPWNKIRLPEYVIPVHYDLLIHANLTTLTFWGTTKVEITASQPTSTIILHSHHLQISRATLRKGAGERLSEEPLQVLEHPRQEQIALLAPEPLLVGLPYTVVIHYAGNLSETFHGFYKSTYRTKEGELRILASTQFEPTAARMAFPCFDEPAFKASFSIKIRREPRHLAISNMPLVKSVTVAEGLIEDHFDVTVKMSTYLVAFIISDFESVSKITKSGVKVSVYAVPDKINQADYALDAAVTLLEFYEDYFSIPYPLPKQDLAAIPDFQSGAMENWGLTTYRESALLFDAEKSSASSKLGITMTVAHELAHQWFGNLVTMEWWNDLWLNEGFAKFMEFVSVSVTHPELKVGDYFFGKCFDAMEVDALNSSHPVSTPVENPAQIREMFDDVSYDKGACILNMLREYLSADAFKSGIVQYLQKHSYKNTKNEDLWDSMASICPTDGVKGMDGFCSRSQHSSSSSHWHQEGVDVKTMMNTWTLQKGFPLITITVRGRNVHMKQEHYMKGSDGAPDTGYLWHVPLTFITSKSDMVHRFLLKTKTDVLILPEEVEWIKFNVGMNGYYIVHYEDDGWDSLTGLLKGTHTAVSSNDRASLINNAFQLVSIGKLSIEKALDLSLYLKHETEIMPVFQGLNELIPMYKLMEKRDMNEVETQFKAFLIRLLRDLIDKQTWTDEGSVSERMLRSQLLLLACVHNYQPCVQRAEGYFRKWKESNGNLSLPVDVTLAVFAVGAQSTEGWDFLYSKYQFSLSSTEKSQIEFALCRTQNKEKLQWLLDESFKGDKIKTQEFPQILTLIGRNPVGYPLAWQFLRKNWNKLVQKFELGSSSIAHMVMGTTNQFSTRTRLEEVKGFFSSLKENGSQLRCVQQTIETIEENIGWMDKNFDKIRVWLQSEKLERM
FGF22 binding-1: shifts melting point of recombinant human FGF22; recombinant FGF22 thermal shift, SYPRO orange fluorescence; percent of sucrose octasulfate shift, DMSO zero; activity (Tm shift, normalised), % at 9.99 µM; AID 651658; actives 1.5% (n = 340,000); Q9HCT0;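 active means mean Tm shift, scaled 0 neutral to 100 positive control, at about 1.3% or above, every replicate too, limit read from the data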
PGC1a acetyl inh: PGC1a acetylation modulation, inhibitor mode | actives 0.17% (n = 350,000) | U2OS PGC1a acetylation, AlphaScreen anti-acetyl-lysine; with virally co-expressed GCN5 acetyltransferase | inhibition, % at 15.6 µM;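 active means every replicate shows inhibition of at least 40%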
FN deposition inh: fibronectin deposition inhibition. AH1F fibroblasts, Alexa488-fibronectin deposition fluorescence, overnight. inhibition, % at 12.6 µM. actives 0.086% (n = 350,000). AID 743247;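 active means mean inhibition across replicates of 30% or more, regardless of how many single replicates reach that level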
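Assay system: AH1F fibroblasts assembling fluorescent fibronectin matrix; Amount: 10000 AH1F cells per well; Buffer or medium: DMEM, 2% serum; Probe or stimulus: Alexa488-fibronectin, 24 nM final in well; Doses: single compound dose, delivered by pin transfer; Incubation: 1 h adhesion, overnight exposure; Measured by: fluorescence 485/525 nm; Read-out: fibronectin deposition inhibition.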
SIRT5 block: inhibitors of human sirtuin-5 desuccinylase | Q9NXA8 | Purified SirT5, succinyl-peptide AMC, trypsin-coupled fluorescence | actives 1.1% (n = 330,000) | AID 652115 | inhibition, % at 15 µM; in the data active means inhibition above about 15%
FGF22 binding-2: binds human FGF22 shifting its melting temperature; recombinant FGF22 thermal shift, SYPRO orange fluorescence; actives 2% (n = 1,000); shares compounds with FGF22 binding-1; thermal shift activity, °C (ΔTm) at 38 µM;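 active means fitted rise in melting shift crosses a set limit at or below the top valid dose tested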
FGF22 TSA: FGF22 (human) binding by thermal shift; shares compounds with FGF22 binding-1; Thermal shift assay, SYPRO orange, melting temperature shift; Tm shift (activity), % at 38 µM; 50 tested, under 10 active;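 active means compounds whose fitted dose curve of melting temperature shift rises past a set threshold within the tested doses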
SYPRO no-protein: compound-only SYPRO artifact for FGF22 binders; compound-only SYPRO orange thermal shift counter-screen, no protein; shares compounds with FGF22 binding-1; AC50, µM (top dose mostly 38 µM); actives 2% (n = 1,000);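 active means rising signal whose fitted curve reaches the 0.54 level within the top valid dose, showing a melting point, actives reach about 13 µM in these data; inactive means the rest, including activity in the opposite direction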; further: value is where the raw curve crosses a fixed level and not half-maximal
Numbers stand for hits; i = inactive; nt = no result shown.

SMILES	ERAP1 HTS inh	FGF22 binding-1	PGC1a acetyl inh	FN deposition inh	SIRT5 block	FGF22 binding-2	SYPRO no-protein	others
C[C@@H]1CN([C@@H](C)CO)C(=O)c2cc(NS(=O)(=O)c3ccc(F)cc3)ccc2O[C@H]1CN(C)Cc1ccncc1	i	i	i	nt	i	nt	nt
Cc1ccc(S(=O)(=O)N[C@H]2C=C[C@@H](CC(=O)N3CCc4ccccc4C3)O[C@@H]2CO)cc1	i	1.3	i	nt	i	i	i
C[C@@H]1CCCCO[C@H](CN(C)C(=O)C2CCCCC2)[C@H](C)CN([C@H](C)CO)C(=O)c2cc(NS(C)(=O)=O)ccc2O1	i	1.7	i	nt	i	i	i
C[C@H](CO)N1C[C@H](C)[C@@H](CN(C)Cc2ccc(-c3ccccc3)cc2)Oc2ccc(NS(=O)(=O)c3ccccc3)cc2C1=O	i	i	i	nt	i	nt	nt
C[C@H](CO)N1C[C@H](C)[C@@H](CN(C)S(=O)(=O)c2ccc(Cl)cc2)Oc2ccc(NS(C)(=O)=O)cc2C1=O	nt	nt	i	nt	nt	nt	nt
O=C(N/N=C/c1c[nH]c2ccc(Br)cc12)c1ccc2c(c1)OCO2	i	2.5	i	i	i	i	i
N#Cc1cccc(NC(=O)c2ccc(S(=O)(=O)N3CCOCC3)cc2)c1	i	2.7	i	i	i	i	i
Cc1ccc(S(=O)(=O)Oc2ccccc2)cc1	i	i	i	i	i	nt	nt
C/C(=C\c1ccccc1)C(=O)Nc1nccs1	i	i	i	i	i	nt	nt
COC1=CC(=Cc2c(N)n3nc(CC(=O)N4CCOCC4)sc3nc2=O)C=C(OC)C1=O	i	i	i	i	i	nt	nt
Cc1nn(-c2ccccc2)c(Cl)c1/C=N/NC(=O)c1cccnc1	i	17	nt	i	i	i	i
Cc1ccc(S(=O)(=O)N[C@H]2C=C[C@H](CC(=O)N3CCc4ccccc4C3)O[C@@H]2CO)cc1	i	i	i	nt	i	nt	nt
CCC(=O)N1[C@@H](CO)[C@@H]2c3ccccc3N(C(=O)CC(F)(F)F)C[C@@H]21	nt	i	i	nt	i	nt	nt
CCCn1c(O)c(C=Nc2ccccc2)sc1=S	i	i	i	i	i	nt	nt
O=C(CCc1c[nH]c2ccccc12)Nc1ccc(Oc2cccnc2)cc1	i	1.5	nt	i	nt	i	i
CN1C(=O)NC(NS(=O)(=O)c2ccc(N)cc2)(C(F)(F)F)C1=O (stereo not given)	i	3.8	i	i	i	i	i
CO[C@@H]1CN(C)C(=O)c2cc(NC(=O)NC(C)C)ccc2OC[C@@H](C)N(C)C[C@@H]1C	i	37	i	i	i	i	i
CCc1cc(-c2[nH]ncc2-c2ccc3c(c2)OCCO3)c(O)cc1O	nt	nt	nt	nt	nt	nt	nt	FGF22 TSA=i
CN(C)C(=O)C[C@@H]1CC[C@H]2[C@@H](COC[C@H](O)CN2Cc2ccc(C(F)(F)F)cc2)O1	nt	i	i	i	nt	nt	nt
C/C=C/c1ccc([C@H]2[C@@H](CO)N(C(C)=O)C23CN(C(=O)c2ccc(F)cc2)C3)cc1	i	1.4	i	nt	i	i	i
Cc1cc(=O)[nH]c2c1cnn2Cc1ccccc1	nt	nt	i	nt	nt	nt	nt
Cc1ccc(-c2n[nH]c(=S)n2/N=C/c2c(C)[nH]n(-c3ccccc3)c2=O)cc1	i	2.7	i	i	i	i	i
CO[C@H]1CN(C)C(=O)c2ccc(NC(=O)C3CCOCC3)cc2OC[C@@H](C)N(C(C)=O)C[C@H]1C	i	i	i	i	nt	nt	nt
O=C(Nc1ccccc1)O/N=C/c1ccc(F)cc1	i	1.4	nt	i	i	i	i
CCC(CC)CN1CCC(CN2C(=O)C(=O)NC[C@@H]2CC(C)C)CC1	i	1.9	i	i	i	nt	i
SMILES	ERAP1 HTS inh	FGF22 binding-1	PGC1a acetyl inh	FN deposition inh	SIRT5 block	FGF22 binding-2	SYPRO no-protein	others
O=C(N/N=C/c1ccc(C(F)(F)F)cc1)c1ccc(O)cc1	i	2.4	i	i	i	i	i	FGF22 TSA=i
COc1ccc(/C=N/NC(=O)c2cc(-c3ccc4c(c3)OCO4)n[nH]2)cc1OC	i	1.5	nt	nt	i	i	i
Cc1cc(C(=O)N/N=C/c2c[nH]c3ccccc23)cs1	i	2.7	nt	i	i	nt	i	FGF22 TSA=i
COc1cccc(CNC(=O)C[C@@H]2C=C[C@H](NC(=O)C3CCC3)[C@@H](CO)O2)c1	nt	nt	i	nt	i	nt	nt
COc1cccc(-c2ccc3n(c2=O)C[C@@H]2[C@@H](CO)[C@H](C(=O)N(C)C)N(CC4CC4)[C@H]32)c1	i	i	i	nt	i	nt	nt
O=C1C(=O)C(c2ccccc2)C(=O)C1c1ccccc1 (stereo not given)	i	5.8	i	nt	i	i	i
Cc1ccc(C(=O)OCC(=O)c2c[nH]c3ccccc23)cc1	i	i	nt	i	i	nt	nt
CCCNC(=O)N1C[C@H](O)COC[C@@H]2O[C@@H](CC(=O)N[C@H]3CCN(Cc4ccccc4)C3)CC[C@H]21	i	i	i	i	i	nt	nt
Cc1ccc(S(=O)(=O)Oc2ccc(/C=C3/C(=N)N4C(=NC3=O)SN=C4S(C)(=O)=O)cc2)cc1	i	i	i	i	i	nt	nt
COc1ccc(CN(C)C[C@H]2OCCCC[C@@H](C)Oc3ccc(NC(=O)Nc4ccc(OC)cc4)cc3C(=O)N([C@H](C)CO)C[C@H]2C)cc1	i	i	i	i	i	nt	nt
O=S(=O)(Nc1cc(Cl)ccc1-n1cncn1)c1ccc(F)cc1	i	1.5	nt	i	i	i	i
COC(=O)C[C@@H]1CC[C@@H]2[C@@H](COc3ccc(NC(=O)Nc4ccc(C)cc4)cc3C(=O)N2C)O1	i	i	i	i	i	nt	nt
C/C(=N\NC(=O)c1ccc(NS(=O)(=O)c2cccs2)cc1)c1ccc(Cl)cc1	nt	nt	nt	i	nt	nt	nt
O=C(O)c1ccc(N2C(=O)Nc3ccccc3N2O)cc1	i	i	i	i	i	nt	nt
COc1ccccc1CNS(=O)(=O)c1cccc2nsnc12	i	i	i	i	i	nt	nt
CN(CC(=O)Nc1ccccc1Cl)C(=O)COC(=O)c1nc(Cl)ccc1Cl	i	1.6	nt	i	i	i	i
C[C@@H]1CN([C@@H](C)CO)C(=O)Cc2cc(NC(=O)Cc3ccccc3)ccc2O[C@@H]1CN(C)Cc1ccc(C(F)(F)F)cc1	i	i	i	i	i	nt	nt
C[C@H]1CN([C@@H](C)CO)S(=O)(=O)c2ccc(/C=C/c3ccccc3)cc2O[C@@H]1CN(C)Cc1ccc(C(=O)O)cc1	i	1.6	i	nt	25	i	i
NC(=S)N/N=C/c1cc([N+](=O)[O-])ccc1Cl	i	i	nt	i	i	nt	nt
CN1C(=O)c2cc(NC(=O)c3cccc(F)c3)ccc2OC[C@H]2O[C@H](CC(=O)NCc3ccccc3)CC[C@H]21	nt	i	i	i	nt	nt	nt
CCn1c(O)c(C=NCc2ccccc2)sc1=S	i	2.9	nt	i	i	i	i
COc1ccc(C#Cc2ccc3c(c2)[C@H]2[C@H](CCN2S(=O)(=O)c2cccc(OC)c2)[C@H](CO)N3C)cc1	i	i	i	i	i	nt	nt
CC(C)NC(=O)Nc1ccc2c(c1)C(=O)N([C@H](C)CO)C[C@@H](C)[C@@H](CN(C)C(=O)Nc1ccccc1)OCCCC[C@@H](C)O2	i	2.6	i	i	i	i	i

Screening data as filed in PubChem.
